Results collected from several papers.
Lines come from different studies, so protocols differ.
Target: Ephrin type-B receptor 2 (EPHB2, Homo sapiens, UniProt P29323)
Residues used in one study (P29323 1-1055): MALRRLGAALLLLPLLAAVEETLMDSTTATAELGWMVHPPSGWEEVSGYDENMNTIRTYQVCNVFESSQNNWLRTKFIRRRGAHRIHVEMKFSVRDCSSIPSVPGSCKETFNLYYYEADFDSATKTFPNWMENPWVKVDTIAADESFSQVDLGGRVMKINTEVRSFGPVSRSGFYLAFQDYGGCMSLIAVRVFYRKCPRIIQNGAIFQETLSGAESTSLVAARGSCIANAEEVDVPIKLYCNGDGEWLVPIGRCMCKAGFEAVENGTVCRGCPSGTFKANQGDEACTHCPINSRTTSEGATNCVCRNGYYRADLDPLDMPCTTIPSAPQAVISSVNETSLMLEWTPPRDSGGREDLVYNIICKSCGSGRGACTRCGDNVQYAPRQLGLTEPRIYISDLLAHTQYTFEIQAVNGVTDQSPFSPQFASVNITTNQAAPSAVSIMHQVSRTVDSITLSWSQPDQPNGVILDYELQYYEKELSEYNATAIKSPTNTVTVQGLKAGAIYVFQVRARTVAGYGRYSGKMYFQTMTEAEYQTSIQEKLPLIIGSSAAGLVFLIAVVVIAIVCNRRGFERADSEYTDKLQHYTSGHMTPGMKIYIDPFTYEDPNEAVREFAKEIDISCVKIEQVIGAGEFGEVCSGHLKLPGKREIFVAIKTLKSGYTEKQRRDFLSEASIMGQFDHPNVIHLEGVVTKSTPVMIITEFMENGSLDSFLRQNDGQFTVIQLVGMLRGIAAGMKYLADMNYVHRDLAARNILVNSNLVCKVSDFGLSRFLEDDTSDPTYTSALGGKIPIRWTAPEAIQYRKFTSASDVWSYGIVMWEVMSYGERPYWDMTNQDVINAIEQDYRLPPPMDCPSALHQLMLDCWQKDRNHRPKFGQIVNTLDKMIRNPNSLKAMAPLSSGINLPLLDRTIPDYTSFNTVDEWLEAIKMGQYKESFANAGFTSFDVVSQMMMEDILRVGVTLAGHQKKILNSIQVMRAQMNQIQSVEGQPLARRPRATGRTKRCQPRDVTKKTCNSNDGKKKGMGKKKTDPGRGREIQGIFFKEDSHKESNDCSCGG

| Structure (SMILES) | read-out | action | technique | tested at | quantity | value |
| --- | --- | --- | --- | --- | --- | --- |
| C1=C/COCc2cc(ccc2OCCN2CCCC2)Nc2nccc(n2)-c2cccc(c2)COC/1 | binding |  |  | 0.1 µM | remaining binding | 88% |
| C[C@H]1CC[C@H](n2c3cnccc3c3cnc(Nc4ccc5c(n4)CCN(C(=O)CO)C5)nc32)CC1 | cell-free assay |  | competition with immobilised ligand | 1 µM | remaining binding | 100% |
| CC#CC(=O)N1CCC[C@H]1c1nc(-c2ccc(C(=O)Nc3ccccn3)cc2)c2c(N)nccn12 | enzyme activity | inhibitor |  | 1 µM | inhibition | 6% |
| Cc1ccc(NC(=O)c2ccnc(C(F)(F)F)c2)cc1-c1cc(OCCO)nc(N2CCOCC2)c1 | binding |  | competition with immobilised ligand | 1 µM | remaining binding | 85% |
| CC(C)S(=O)(=O)c1ccc2nccc(Nc3ccc4sc(C5CCCC5)nc4c3)c2c1 | enzyme activity | inhibitor |  | 1 µM | activity vs control | 109% |
| Cc1cc(O)c(-c2ccc([C@@H](C)CN(C)C)cc2)c2c1[nH]c(=O)c1sccc12 | cell-free assay | inhibitor |  | 0.1 µM | inhibition | 0.144% |
| CCCCC(=O)Nc1ccc(-c2ccc3ncn(CCC)c(=O)c3c2)cn1 | binding |  | competition with immobilised ligand | 0.5 µM | remaining binding | 100% |
| CO[C@@H]1[C@H](N(C)C(=O)c2ccccc2)C[C@H]2O[C@]1(C)n1c3ccccc3c3c4c(c5c6ccccc6n2c5c31)C(=O)NC4 | enzyme activity | inhibitor |  | 1 µM | inhibition | 0% |
